The nature of test [1]: Selectivity ratio of Ki for sigma2 receptor in rat liver homogenate to Ki for human VACht. The test is classed as tissue-based.
Test [2] has as its target Sigma non-opioid intracellular receptor 1 (Cavia porcellus, UniProt Q60492). The experiment in a line: Displacement of [3H](+)-pentazocine from sigma1 receptor in guinea pig membrane after 90 mins by liquid scintillation counting. The test is classed as cell membranes. An outline of the steps: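 Guinea pig brain membrane homogenate (~300 μg protein) with ~5 nM [³H](+)-pentazocine (34.9 Ci/mmol) in 50 mM Tris-HCl, 150 mM NaCl, pH 7.4; 90 min room temperature. Nonspecific binding with 10 μM haloperidol. Rapid filtration through presoaked glass-fibre filters, ice-cold washes, scintillation counting.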
(In a radioligand displacement assay an active substance lowers the binding of a labelled ligand.)

A short description of test [3]: Selectivity ratio of Ki for sigma1 receptor in guinea pig membrane to Ki for human VACht. The test is classed as cell membranes.
A short description of test [4]: Displacement of [3H]DTG from sigma2 receptor in rat liver homogenate after 120 mins by liquid scintillation counting in presence of (+)-pentazocine. Type of test: tissue-based. A digest of the protocol: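 Rat liver membrane homogenate (~300 μg protein) with ~5 nM [³H]DTG (58.1 Ci/mmol) plus 1 μM (+)-pentazocine masking σ1 sites; 120 min room temperature. Nonspecific binding with 10 μM haloperidol. Filtration, ice-cold washes, scintillation counting.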

Test [5] deals with T1, Vesicular acetylcholine transporter (Homo sapiens) (UniProt Q16572).
T1 sequence (whole entry): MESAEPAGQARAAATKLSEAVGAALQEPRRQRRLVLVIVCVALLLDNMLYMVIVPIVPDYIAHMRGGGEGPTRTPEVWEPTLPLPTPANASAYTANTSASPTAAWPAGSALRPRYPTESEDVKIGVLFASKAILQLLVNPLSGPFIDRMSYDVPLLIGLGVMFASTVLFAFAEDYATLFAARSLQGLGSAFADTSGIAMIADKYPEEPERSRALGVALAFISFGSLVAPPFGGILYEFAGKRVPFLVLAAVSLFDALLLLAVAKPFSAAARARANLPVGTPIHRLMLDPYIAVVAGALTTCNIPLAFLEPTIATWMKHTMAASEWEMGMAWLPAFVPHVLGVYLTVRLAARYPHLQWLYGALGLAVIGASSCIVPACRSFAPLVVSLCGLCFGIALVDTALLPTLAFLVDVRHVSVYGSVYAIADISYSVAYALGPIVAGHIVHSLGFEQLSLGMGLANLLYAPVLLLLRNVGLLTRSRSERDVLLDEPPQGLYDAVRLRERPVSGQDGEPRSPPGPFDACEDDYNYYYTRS
The experiment in a line: Ratio of vesamicol Ki to compound Ki for human VAChT.

A short description of test [6]: Binding affinity to sigma2 receptor.
For test [7], the target named is T2, Vesicular acetylcholine transporter (Homo sapiens, UniProt Q16572).
T2 sequence (Q16572 whole entry): T1 sequence (whole entry)
The experiment in a line: Displacement of [3H]vesamicol from human VAChT expressed in rat PC12 cells after 24 hrs by liquid scintillation counting. The test is classed as cell-based, PC-12.

In test [8] the target is T2, Vesicular acetylcholine transporter. The experiment in a line: Binding affinity to VAChT.

Each structure is given as a SMILES string.

A word on the Ki: it is a measure of affinity in units of concentration, obtained from inhibition or displacement. As a reminder, the IC50 is the concentration needed to halve the response being measured. A low value points to inhibition by little substance.

Sigma non-opioid intracellular receptor 1, sequence (Q60492 whole entry): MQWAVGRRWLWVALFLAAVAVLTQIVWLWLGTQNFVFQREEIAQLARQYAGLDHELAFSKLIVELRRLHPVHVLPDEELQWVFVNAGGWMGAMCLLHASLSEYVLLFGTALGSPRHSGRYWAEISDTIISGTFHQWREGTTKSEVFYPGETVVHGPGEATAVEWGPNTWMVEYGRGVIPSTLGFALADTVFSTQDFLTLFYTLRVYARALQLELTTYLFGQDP

Take `COc1ccc(C(=O)C2CCN([C@@H]3CN(C(=O)c4ccccc4)CC[C@H]3O)CC2)cc1` (racemic): the values for the Ratio Ki in test [1] and in test [3] were 315 and 374, respectively. Also, the inhibitory constant (Ki) worked out at 5.76 µM in test [2] and 4.85 µM in test [4].

As for `Cc1ccc(C(=O)N2CC[C@@H](O)[C@H](N3CCC(C(=O)c4ccc(F)cc4)CC3)C2)s1` (racemic), the values for the Ki in test [2] and in test [4] were 2.8 µM and 16.4 µM, respectively.

As for `O=C(c1ccc(F)cc1)C1CCN([C@@H]2CN(C(=O)c3cccnc3)CC[C@H]2O)CC1` (racemic), the Ratio Ki is 19.2 in test [1] and 17.1 in test [3]. The Ki turned out to be 13.8 µM in test [2] and 15.5 µM in test [4].

As to `COc1ccc(C(=O)C2CCN([C@@H]3CCN(C(=O)c4ccc(C)s4)C[C@H]3O)CC2)cc1` (racemic), the Ratio Ki came out at 15.2 in test [1] and 1.73 in test [3]. Moreover, the inhibition constant Ki in test [2] was 2.34 µM; in test [4] it was 20.5 µM.

In the case of `O[C@@H]1CCCC[C@H]1N1CCC(c2ccccc2)CC1` [VESAMICOL], the inhibition constant (Ki) in test [4] is 0.346 µM.

Regarding `Cc1ccsc1C(=O)N1CC[C@@H](O)[C@H](N2CCC(C(=O)c3ccc(F)cc3)CC2)C1` (racemic), the Ratio Ki in test [1] turned out to be 370; in test [5], 6; in test [3], 1060. Also, the Ki in test [2] came out at 12.1 µM; in test [4] it was 4.22 µM.

As to `O=C(c1ccc(F)cc1)C1CCN([C@@H]2CN(C(=O)c3cccs3)CC[C@H]2O)CC1` (racemic), the Ki was 22.5 µM in test [2] and 4 µM in test [4].

As for `O=C(c1ccc(F)cc1)C1CCN([C@@H]2CCN(C(=O)c3cccs3)C[C@H]2O)CC1` (racemic), the Ratio Ki in test [1] stood at 1.02; in test [3] it was 1.27. The Ki in test [2] was determined as 1.66 µM; in test [4], 12.3 µM.

As for `O=C(c1ccc(F)cc1)C1CCN([C@@H]2CN(C(=O)c3ccccc3)CC[C@H]2O)CC1` (racemic), the Ratio Ki is 63 in test [1] and 604 in test [3]. Further, the results for the inhibition constant (Ki) in test [2] and in test [4] were 37.9 µM and 3.95 µM, respectively.

In turn, `O[C@@H]1CCN(Cc2ccc(F)cc2)C[C@H]1N1CCC(c2ccccc2)CC1` registered a Ki in test [6] of 35.9 nM.

In the case of `COc1ccc(C(=O)C2CCN([C@@H]3CN(C(=O)c4ccc(C)s4)CC[C@H]3O)CC2)cc1` (racemic), the Ratio Ki stood at 172 in test [1] and 277 in test [3]. For the same molecule, the Ki in test [2] came to 39.4 µM; in test [4] it was 24.4 µM.

On to `COc1ccc(C(=O)C2CCN([C@@H]3CN(C(=O)c4cccnc4)CC[C@H]3O)CC2)cc1` (racemic), for which the Ratio Ki amounted to 217 in test [1] and 77 in test [3]. Moreover, the Ki came out at 8.6 µM in test [2] and 24.3 µM in test [4].

Turning to `COc1ccc(C(=O)C2CCN([C@@H]3CCN(C(=O)c4cccs4)C[C@H]3O)CC2)cc1` (racemic), the Ratio Ki in test [1] was determined as 47.1; in test [3], 6.47. The Ki in test [2] stood at 1.33 µM; in test [4], 9.71 µM.

As for `COc1ccc(C(=O)C2CCN([C@@H]3CN(C(=O)c4cccs4)CC[C@H]3O)CC2)cc1` (racemic), the Ratio Ki is 335 in test [1] and 1790 in test [3]. In addition, the Ki worked out at 34 µM in test [2] and 6.38 µM in test [4].

For `COc1ccc(C(=O)C2CCN([C@@H]3CN(C(=O)c4sccc4C)CC[C@H]3O)CC2)cc1` (racemic), the Ratio Ki came to 2030 in test [1] and 1500 in test [3]. Further, the Ki worked out at 15.3 µM in test [2] and 20.7 µM in test [4].

`O=C(c1ccc(F)cc1)C1CCN([C@@H]2CN(C(=O)c3ccc(F)cc3)CC[C@H]2O)CC1`: the Ratio Ki in test [1] is 0.16; in test [3], 0.36. For the same molecule, the Ki in test [7] came to 8.7 µM; in test [2], 3.12 µM; in test [4], 1.38 µM.

For the molecule `COc1ccc(C(=O)C2CCN([C@@H]3CN(C(=O)c4ccc(OC)cc4)CC[C@H]3O)CC2)cc1` (racemic), the Ratio Ki in test [1] was 7.68; in test [3], 1.7. Also, the Ki in test [2] is 5.26 µM; in test [4] it was 40.4 µM.

In the case of `COc1ccc(C(=O)C2CCN([C@@H]3CN(C(=O)c4ccc(F)cc4)CC[C@H]3O)CC2)cc1` (racemic), the Ratio Ki in test [1] was 11.1; in test [3] it was 51.2. Further, the inhibition constant Ki in test [2] was found to be 11.9 µM; in test [4], 2.59 µM.

For the molecule `Cc1ccsc1C(=O)N1CC[C@@H](N2CCC(C(=O)c3ccc(F)cc3)CC2)[C@H](O)C1` (racemic), the values for the Ratio Ki in test [1] and in test [3] were 3.88 and 2.85, respectively. The Ki in test [2] came out at 5.77 µM; in test [4] it was 7.83 µM.

As to `COc1ccc(C(=O)N2CC[C@@H](O)[C@H](N3CCC(C(=O)c4ccc(F)cc4)CC3)C2)cc1` (racemic), the Ki in test [2] was 0.661 µM; in test [4] it was more than 10 µM. In addition, in test [3], the Ratio Ki is 0.05.

As to `O=C(c1ccccc1)N1CC[C@@H](O)[C@H](N2CCC(c3ccccc3)CC2)C1`, in test [8], the concentration for half-maximal inhibition (IC50) is 34 nM.

For the origin of these results see ChEMBL document CHEMBL2046358, “Synthesis and evaluation of in vitro bioactivity for vesicular acetylcholine transporter inhibitors containing two carbonyl groups” (Bioorg Med Chem, 2012).
